Measurements from different studies.
Each line is one published result; the experiments were not run side by side.
Target: Tyrosine-protein kinase Fyn (FYN, Homo sapiens, UniProt P06241)

`COc1cc2ncnc(Nc3ccc(F)c(Cl)c3)c2cc1OCCCN1CCOCC1` gave a remaining signal of 92.2% (cell-free assay; 0.5 µM).
For `Cc1sc(C(=O)NC2COC2)cc1-n1cc(NC(=O)Nc2c(F)cccc2Cl)cn1`, the remaining activity was 99.8% (enzyme activity, inhibitor; 10 µM).
For `CCCCNc1ncc2c(-c3ccc(F)cc3)nn(C[C@H]3CC[C@H](N)CC3)c2n1`, the inhibition was over 96% (target engagement in cells, inhibitor, chemoproteomics; 20 mM).
The remaining signal of `O=C1Nc2ccc(Cl)cc2C1=Cc1cc(Cl)c(O)c(Cl)c1` is reported as 73% (cell-free assay; 0.5 µM).
With `CC(C)(O)[C@H]1CC[C@H](Nc2ccc3ncc(-c4cccc(C(F)(F)F)c4)n3n2)CC1` the remaining activity was 22.4% (enzyme activity, inhibitor; 1 µM).
The inhibition of `c1ccc(CNc2nc(N3CCOc4ccccc43)nc3c2CCCC3)cc1` is reported as -18% (target engagement in cells, inhibitor, chemoproteomics; 20 mM).
For `CC(C)c1ccc(NC(=O)c2cccs2)c(-c2nc3ccccc3[nH]c2=O)c1`, the activity vs control was 103% (enzyme activity, inhibitor; 1 µM).
For `Cc1cc(NC(=O)c2cccc(S(F)(F)(F)(F)F)c2)cc(-n2ccn3nc(-c4cccnc4)cc23)c1`, the remaining binding was 81.3% (cell-free assay, competition with immobilised ligand; 1 µM).
`C=CC(=O)Nc1cc(Nc2nccc(Nc3cc(Cl)c(F)cc3C(C)(C)O)n2)c(OC)cc1N1CC[C@@H](N(C)C)C1` gave an inhibition of 23% (enzyme activity, inhibitor; 1 µM).
`Cc1nc(Cc2cccc(C(F)(F)F)c2)sc1-c1ccc(C(N)=O)nc1` gave a remaining binding of 100% (cell-free assay, competition with immobilised ligand; 1 µM).
`CC/C(=N\NC(=O)NCc1cccc(O)c1)c1ccc(O)c(C)c1O` has an inhibition of 0.5% (enzyme activity, inhibitor; 0.1 µM).
For `CCN(CC)c1ccc(C2=NNC(=O)CC2C)cc1[N+](=O)[O-]` (centres unmarked), the remaining activity was 110% (enzyme activity, inhibitor; 10 µM).
The remaining activity of `CCCOc1ccc(OC)c(F)c1C(=O)c1ccc(C(=O)N[C@@H]2CNC[C@H]2NC(=O)c2ccc3[nH]ncc3c2)cc1` is reported as 69% (enzyme activity, inhibitor; 10 µM).
With `CN([C@@H]1CCc2c(CC(=O)O)c3cc(S(C)(=O)=O)ccc3n2C1)S(=O)(=O)c1ccc(F)cc1` the remaining binding was 99% (cell-free assay, competition with immobilised ligand; 1 µM).
`CNCc1ccc(-c2cc(-c3nc(-c4ccc(S(=O)(=O)C(C)C)cc4)cnc3N)on2)cc1` has an inhibition of 27% (enzyme activity, inhibitor; 2 µM).
`CN(C(=O)c1ccccc1)c1cc(N(C)c2ccc3c(c2)CCc2ccc(C(=O)NCCN4CCOCC4)cc2C3=O)ccc1F` gave a remaining binding of 61% (cell-free assay, competition with immobilised ligand; 1 µM).
For `Cc1ccc(NC(=O)c2ccc(C)c(C(F)(F)F)c2)cc1C#Cc1nn(C2CCC(O)CC2)c2ncnc(N)c12` (centres unmarked), the remaining signal was 0% (cell-free assay; 10 µM).
`Cn1cnc(Br)c1C1=CN(c2ncnc3[nH]cnc23)CCS1` has an inhibition of 21.6% (enzyme activity, inhibitor, radiometric; 50 nM).
For `O=c1c2ccccc2[nH]c(=S)n1CCN1CCC(=C(c2ccc(F)cc2)c2ccc(F)cc2)CC1`, the remaining activity was 102% (enzyme activity, inhibitor; 0.5 µM).
The remaining binding of `O=c1nc(-c2ccccn2)sc2ccccc12` is reported as 100% (binding, competition with immobilised ligand; 1 µM).
The remaining activity of `CCN(CC)CCNC(=O)c1c(C)[nH]c(/C=C2\C(=O)Nc3ccc(Cl)cc32)c1C` is reported as 28.4% (enzyme activity, inhibitor; 0.5 µM).
The inhibition of `COc1cc2ncnc(Nc3ccc(Oc4ccccc4)cc3C)c2cc1OC` is reported as 83% (enzyme activity, inhibitor; 1 µM).
For `COc1ccc2cc(OCC3(C(=O)O)CN(C(=O)c4ccc(F)cc4)C3)ccc2c1`, the remaining binding was 100% (cell-free assay, competition with immobilised ligand; 1 µM).
For `CC(C)(C)c1nc2c(s1)c1nc(N)ncc1c1ccc(NS(=O)(=O)c3c(F)cccc3F)c(F)c12`, the remaining activity was 97% (enzyme activity, inhibitor, radiometric; 1 µM).
The remaining signal of `N#CCCc1ccc2c(c1)-c1[nH]c3ccc([N+](=O)[O-])cc3c1CC(=O)N2` is reported as 52.2% (cell-free assay; 0.5 µM).
`CCOC(=O)c1cc2cc(-c3cc(C(=O)NCc4ccc(C(=O)O)cc4)nn3C)ccc2[nH]1` has a remaining binding of 100% (cell-free assay, competition with immobilised ligand; 0.1 µM).
The remaining activity of `COc1cc(Cl)c(C(=O)N[C@@H](CN[C@H]2CC[C@@H](N)CC2)Cc2ccc(C#N)cc2)cc1-c1ccc(CN[C@H](C)c2ccc(C)cc2)o1` is reported as 104% (enzyme activity, inhibitor; 1 µM).
With `CCc1ccccc1C(=O)Nc1n[nH]c2c(C)c(F)c(C3C(C#N)=C(C)N(C)C(C)=C3C#N)cc12` the remaining binding was 100% (cell-free assay, competition with immobilised ligand; 1 µM).
The inhibition of `CNC(=O)c1cc(Oc2ccc(NC(=O)Nc3ccc(Cl)c(C(F)(F)F)c3)cc2)ccn1` is reported as -22% (enzyme activity, inhibitor; 0.3 µM).
For `c1nc2c(Nc3ccc4c(c3)OCCO4)nc(Nc3ccc4c(c3)OCCO4)nc2[nH]1`, the activity vs control was 8.7% (enzyme activity, inhibitor; 10 µM).
With `CCN(CC)CCNC(=O)c1c(C)[nH]c(/C=C2\C(=O)Nc3ccc(F)cc32)c1C` the inhibition was 89% (enzyme activity, inhibitor; 10 µM).
`COc1cc(Nc2c(C#N)cnc3cc(OCCCN4CCN(C)CC4)c(OC)cc23)c(Cl)cc1Cl` has a remaining signal of 29.4% (cell-free assay; 0.5 µM).
